From ChEMBL document CHEMBL1157725 (Bioorg Med Chem, 2010)

What was measured:
MCF7 = test: Antiproliferative activity against human MCF7 cells after 24 hrs by SRB assay; type: functional, cell-based; settings: MCF7, 24 h
Method in brief: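 MCF-7 cells are grown for 24 h with or without drug, then for a further 48 h. Total cell protein is measured by sulforhodamine B staining, and the IC₅₀ is derived from it.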

[1] = Inhibition of tubulin in rat A10 cells assessed as induction of cellular microtubule disassembly after 18 hrs by indirect immunofluorescence technique; type: cell-based; settings: A10, 18 h
Method in brief: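 A-10 cells plated on glass coverslips and treated with compound at varying concentrations for 18 h. After fixation, microtubules immunostained with a β-tubulin antibody (indirect immunofluorescence) and nuclei stained with DAPI. Read by fluorescence microscopy. Percentage of cellular microtubule loss estimated visually across the concentration range.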

**Q.** For `COc1ccc(/C=C\c2cc(OC)c(OC)c(OC)c2)cc1O` [COMBRETASTATIN A4], which IC50 (MCF7) is on record?
**A.** 32 nM

**Q.** And the EC50 [1]?
**A.** < 25 nM
